According to ChEMBL document CHEMBL1149043, “Antiplatelet constituents of formosan Rubia akane” (1994):

How the values were obtained:
Platelet [1] = experiment: Inhibition of collagen-induced platelet aggregation in rabbit platelet assessed as aggregation at 300 uM treated 3 mins before collagen challenge by turbidimetric method; format: functional, Oryctolagus cuniculus
Summary of the method: (§1)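 Washed rabbit platelets (EDTA PRP, 4.5×10^8/ml, Tyrode's with 0.35% BSA) were preincubated 3 min at 37° with agent at 300 μM or 0.5% DMSO control. Percent aggregation was read turbidimetrically and reported as mean±SEM (n) with significance versus control.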

Platelet [2] = experiment: Inhibition of thrombin-induced platelet aggregation in rabbit platelet assessed as aggregation at 300 uM treated 3 mins before thrombin challenge by turbidimetric method; format: functional, Oryctolagus cuniculus; summary of the method: as §1
Platelet [3] = experiment: Inhibition of arachidonic acid-induced platelet aggregation in rabbit platelet assessed as aggregation at 300 uM treated 3 mins before arachidonic acid challenge by turbidimetric method; format: functional, Oryctolagus cuniculus; set-up: scale not given: the % may be the effect or the level left; summary of the method: as §1
Platelet [4] = experiment: Inhibition of platelet activating factor-induced platelet aggregation in rabbit platelet assessed as aggregation at 300 uM treated 3 mins before platelet activating factor challenge by turbidimetric method; format: functional, Oryctolagus cuniculus; summary of the method: as §1
Platelet [5] = experiment: Antiplatelet activity against rabbit platelet assessed as inhibition of arachidonic acid-induced platelet aggregation treated 3 mins before arachidonic acid challenge by turbidimetric method; format: functional, cell-based; details: Oryctolagus cuniculus
Platelet [6] = experiment: Inhibition of collagen-induced platelet aggregation in rabbit platelet assessed as aggregation at 50 uM treated 3 mins before collagen challenge by turbidimetric method; format: functional, Oryctolagus cuniculus; set-up: scale not given: the % may be the effect or the level left
Summary of the method: (§2)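 Rabbit platelets, washed from EDTA PRP and suspended at 4.5×10^8/ml in Tyrode's/0.35% BSA, were preincubated 3 min at 37° with agent at 50 μM, with 0.5% DMSO as control. Turbidimetric percent aggregation is given as mean±SEM (n).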

Platelet [7] = experiment: Inhibition of platelet activating factor-induced platelet aggregation in rabbit platelet assessed as aggregation at 50 uM treated 3 mins before platelet activating factor challenge by turbidimetric method; format: functional, Oryctolagus cuniculus; set-up: scale not given: the % may be the effect or the level left; summary of the method: as §2
Platelet [8] = experiment: Inhibition of thrombin-induced platelet aggregation in rabbit platelet assessed as aggregation at 50 uM treated 3 mins before thrombin challenge by turbidimetric method; format: functional, Oryctolagus cuniculus; set-up: scale not given: the % may be the effect or the level left; summary of the method: as §2
Platelet [9] = experiment: Inhibition of arachidonic acid-induced platelet aggregation in rabbit platelet assessed as aggregation at 50 uM treated 3 mins before arachidonic acid challenge by turbidimetric method; format: functional, Oryctolagus cuniculus; set-up: scale not given: the % may be the effect or the level left; summary of the method: as §2
Platelet [10] = experiment: Antiplatelet activity against rabbit platelet assessed as inhibition of collagen-induced platelet aggregation treated 3 mins before collagen challenge by turbidimetric method; format: functional, cell-based; details: Oryctolagus cuniculus

| SMILES | Platelet aggregation (Platelet [1]) | Percent platelet aggregation (Platelet [2]) | Activity (Platelet [3]) | Platelet aggregation (Platelet [4]) | Activity (Platelet [5]) | Activity (Platelet [6]) | Activity (Platelet [7]) | Activity (Platelet [8]) | Activity (Platelet [9]) | Activity (Platelet [10]) |
| --- | --- | --- | --- | --- | --- | --- | --- | --- | --- | --- |
| COC(=O)c1c2c(c3ccccc3c1O)OC(C)(C)C=C2 [MOLLUGIN] | 34.1% | 90.9% | 0% | 62.5% | Dose-dependent effect |  |  |  |  |  |
| CC(=O)O[C@H]1[C@H](O)[C@@H](CO)O[C@@H](Oc2cc3c(c(O)c2C)C(=O)c2ccc(O)cc2C3=O)[C@@H]1O[C@@H]1O[C@H](C)[C@@H](O)[C@H](O)[C@@H]1O | 82.4% | 82.4% | 90.6% | 81.5% |  |  |  |  |  |  |
| CC(=O)Oc1ccccc1C(=O)O [ASPIRIN] |  |  |  |  |  | 85.4% | 90.5% | 91.9% | 0% |  |
| O=C1c2ccccc2C(=O)c2c(O)cc(O)cc21 [XANTHOPURPURIN] | 3.8% | 86.9% | 85% | 82.6% |  |  |  |  |  |  |
| COC(=O)c1c(CC=C(C)C)c(O[C@@H]2O[C@H](CO)[C@@H](O)[C@H](O)[C@H]2O)c2ccccc2c1O[C@@H]1O[C@H](CO)[C@@H](O)[C@H](O)[C@H]1O | 81.2% | 91.3% | 86.9% | 90.3% |  |  |  |  |  |  |
| Cc1ccc2c(c1O)C(=O)c1ccccc1C2=O | 85.7% | 88.7% | 81.6% | 82.3% |  |  |  |  |  |  |
| Cc1c(O)cc2c(c1O)C(=O)c1ccc(O)cc1C2=O | 8.2% | 85.5% | 83% | 77.8% |  |  |  |  |  | Dose-dependent effect |
| Cc1c(O[C@@H]2O[C@H](CO)[C@@H](O)[C@H](O)[C@H]2O[C@@H]2O[C@H](C)[C@@H](O)[C@H](O)[C@@H]2O)cc2c(c1O)C(=O)c1ccc(O)cc1C2=O | 84% | 87% | 83.4% | 89.4% |  |  |  |  |  |  |
| O=C1c2ccccc2C(=O)c2c1cc(O[C@@H]1O[C@H](CO[C@@H]3OC[C@@H](O)[C@H](O)[C@H]3O)[C@@H](O)[C@H](O)[C@H]1O)c(CO)c2O [LUCIDIN PRIMEVOROSIDE] | 83.5% | 92.2% | 88.5% | 89.1% |  |  |  |  |  |  |
| O=C1c2ccccc2C(=O)c2c(O)cc(O[C@@H]3O[C@H](CO)[C@@H](O)[C@H](O)[C@H]3O)cc21 | 0% | 85.2% | 71.9% | 65.5% |  |  |  |  |  | Dose-dependent effect |
